Experimental data as given in ChEMBL document CHEMBL3865809, “2-Indolylmethylenebenzofuranones as first effective inhibitors of ABCC2” (Eur J Med Chem, 2016).

Experiments:
[1] = biological target: T1, ATP-binding cassette sub-family C member 2 (Homo sapiens, UniProt Q92887); test: Inhibition of ABCC2 (unknown origin) expressed in human Flp-InTM-293 cells assessed as inhibition of calcein-AM efflux at 5 uM measured after 30 mins in presence of ABCB1 inhibitor GF120918 and ABCC1 inhibitor MK-571 by flow cytometry; assay type: cell-based; conditions: 0.5 h
Outline: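 A confirmatory calcein-AM efflux assay was run the same way in Flp-In-293 cells stably transfected with ABCC2 (pcDNA5-FRT-ABCC2 plus pOG44, by electroporation) and in parental Flp-In-293 cells. Fluorescence was read by flow cytometry, with % inhibition computed against the parental line.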

[2] = biological target: T1, ATP-binding cassette sub-family C member 2; test: Inhibition of ABCC2 (unknown origin) expressed in MDCK2 cells assessed as inhibition of calcein-AM efflux at 5 uM measured after 30 mins in presence of ABCB1 inhibitor GF120918 and ABCC1 inhibitor MK-571 by flow cytometry; assay type: cell-based; conditions: mdck-ii, 0.5 h
Outline: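 Parental and ABCC2-transfected MDCKII cells were seeded at 3 × 10³ cells/well and grown 48 h at 37 °C in 5% CO2. They were then loaded with 25 nM calcein-AM in the presence of GF120918 and […] MK-571. Intracellular fluorescence was read by flow cytometry in the 525/50 nm channel, collecting ≥5000 events.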

[3] = biological target: T1, ATP-binding cassette sub-family C member 2; test: Inhibition of ABCC2 (unknown origin) expressed in MDCK2 cells assessed as inhibition of calcein-AM efflux measured after 30 mins in presence of ABCB1 inhibitor GF120918 and ABCC1 inhibitor MK-571 by flow cytometry; assay type: cell-based, MDCK-II
[4] = Cytotoxicity against MDCK2 cells expressing ABCC2 measured after 72 hrs by MTT assay; assay type: toxicity, cell-based, Canis lupus familiaris, MDCK-II; conditions: dog
Outline: (§1)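 MTT assay in parental and ABCC2-transfected MDCKII cells. Cells were seeded so that they stayed below confluence over 72 h at 37 °C, then exposed to compound from […] for 72 h. MTT at 5 mg/mL was added for 3 h. Formazan was dissolved in DMSO/isopropanol 1:1, and A570 was read and corrected at 690 nm. Mean ± SD of at least three independent experiments; DMSO-only controls run in parallel.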

[5] = Cytotoxicity against wild-type MDCK2 cells measured after 72 hrs by MTT assay; assay type: toxicity, cell-based, Canis lupus familiaris, MDCK-II; conditions: dog; outline: as §1

T1 sequence (Q92887 whole entry): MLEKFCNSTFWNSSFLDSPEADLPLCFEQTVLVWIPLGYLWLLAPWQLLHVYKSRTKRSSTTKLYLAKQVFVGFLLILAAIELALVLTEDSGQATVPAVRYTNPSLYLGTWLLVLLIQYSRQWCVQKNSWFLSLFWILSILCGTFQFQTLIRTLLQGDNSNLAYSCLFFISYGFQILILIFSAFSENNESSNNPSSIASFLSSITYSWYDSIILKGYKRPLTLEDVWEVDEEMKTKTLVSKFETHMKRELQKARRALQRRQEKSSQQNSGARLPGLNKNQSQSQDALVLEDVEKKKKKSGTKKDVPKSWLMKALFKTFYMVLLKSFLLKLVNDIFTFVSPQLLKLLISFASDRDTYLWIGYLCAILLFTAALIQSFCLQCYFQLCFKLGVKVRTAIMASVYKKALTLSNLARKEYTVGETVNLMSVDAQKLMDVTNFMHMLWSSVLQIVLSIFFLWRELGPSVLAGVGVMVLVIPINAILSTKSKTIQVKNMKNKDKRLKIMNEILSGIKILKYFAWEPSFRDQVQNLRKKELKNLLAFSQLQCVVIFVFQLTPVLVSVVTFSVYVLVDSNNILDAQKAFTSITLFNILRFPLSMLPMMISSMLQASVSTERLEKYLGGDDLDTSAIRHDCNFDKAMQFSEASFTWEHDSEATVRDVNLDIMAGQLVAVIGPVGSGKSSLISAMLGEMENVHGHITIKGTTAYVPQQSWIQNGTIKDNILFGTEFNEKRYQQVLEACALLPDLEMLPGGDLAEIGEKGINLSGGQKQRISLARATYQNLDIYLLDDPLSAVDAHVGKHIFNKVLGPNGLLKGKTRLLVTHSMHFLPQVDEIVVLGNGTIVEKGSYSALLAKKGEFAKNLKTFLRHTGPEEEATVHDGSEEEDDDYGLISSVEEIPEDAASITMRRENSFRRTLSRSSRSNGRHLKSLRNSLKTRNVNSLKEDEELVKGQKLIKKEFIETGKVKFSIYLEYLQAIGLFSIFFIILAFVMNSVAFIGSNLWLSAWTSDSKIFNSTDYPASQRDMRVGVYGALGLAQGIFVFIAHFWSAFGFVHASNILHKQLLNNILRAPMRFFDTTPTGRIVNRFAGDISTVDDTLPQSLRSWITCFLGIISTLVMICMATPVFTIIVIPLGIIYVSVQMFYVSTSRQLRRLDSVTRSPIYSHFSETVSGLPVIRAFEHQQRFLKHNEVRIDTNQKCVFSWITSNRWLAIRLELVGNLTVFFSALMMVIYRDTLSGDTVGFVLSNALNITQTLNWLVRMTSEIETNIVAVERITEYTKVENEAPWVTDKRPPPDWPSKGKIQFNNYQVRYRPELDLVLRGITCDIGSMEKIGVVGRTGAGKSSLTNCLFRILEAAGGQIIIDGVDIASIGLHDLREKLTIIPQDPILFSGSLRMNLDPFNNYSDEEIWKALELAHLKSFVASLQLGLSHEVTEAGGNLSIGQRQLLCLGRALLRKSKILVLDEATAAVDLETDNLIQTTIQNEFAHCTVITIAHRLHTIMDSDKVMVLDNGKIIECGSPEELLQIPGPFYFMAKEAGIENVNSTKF

SMILES	inhibition (INH) [1]	inhibition (INH) [2]	IC50 [3]	IC50 at 72 h [4]	IC50 at 72 h [5]
CC(C)=CCn1cc(/C=C2\Oc3cc(O)cc(O)c3C2=O)c2ccccc21	Active	Active	10.6 µM	–	–
O=C1/C(=C/c2cn(CC3CCCCC3)c3ccccc23)Oc2cc(O)cc(O)c21	Active	Active	10.5 µM	–	–
O=C1/C(=C/c2cn(Cc3ccccc3)c3ccccc23)Oc2cc(O)cc(O)c21	Active	Active	12.2 µM	–	–
COc1ccc2c(c1)c(/C=C1\Oc3cc(O)cc(O)c3C1=O)cn2Cc1cccc(Br)c1	Active	Active	7.3 µM	–	–
CCCCn1c(/C=C2\Oc3cc(O)cc(O)c3C2=O)c(C)c2ccccc21	Active	Active	8.2 µM	–	–
CCCCn1c(C)c(/C=C2\Oc3cc(O)cc(O)c3C2=O)c2ccccc21	Active	Active	11.4 µM	–	–
CCCCn1cc(/C=C2\Oc3cc(O)cc(O)c3C2=O)c2cc(OC)ccc21	Active	Active	13.9 µM	–	–
Cn1c(/C=C2\Oc3cc(O)cc(O)c3C2=O)cc2ccccc21	Active	Active	11.1 µM	–	–
CCCCn1cc(/C=C2\Oc3cc(O)cc(O)c3C2=O)c2cccc(OC)c21	Active	Active	6.3 µM	–	–
Cn1cc(/C=C2\Oc3cc(O)cc(O)c3C2=O)c2cc(Br)ccc21	Active	Active	4.5 µM	> 50 µM	> 50 µM
O=C1/C(=C/c2cn(Cc3cccc(Br)c3)c3ccccc23)Oc2cc(O)cc(O)c21	Active	Active	14.4 µM	–	–
COc1cccc(Cn2cc(/C=C3\Oc4cc(O)cc(O)c4C3=O)c3ccccc32)c1	Active	Active	17.5 µM	–	–
O=C1/C(=C/c2cn(CC3CCCCC3)c3ccc(Br)cc23)Oc2cc(O)cc(O)c21	Active	Active	15.8 µM	–	–
CCCCn1cc(/C=C2\Oc3cc(O)cc(O)c3C2=O)c2cccc(C)c21	Active	Active	4.5 µM	> 50 µM	> 50 µM
COc1ccc2c(c1)c(/C=C1\Oc3cc(O)cc(O)c3C1=O)cn2CC1CCCCC1	Active	Active	4.1 µM	> 50 µM	> 50 µM
CCCCn1cc(/C=C2\Oc3cc(O)cc(O)c3C2=O)c2cc(C)ccc21	Active	Active	4.8 µM	> 50 µM	> 50 µM
CCCCn1c(/C=C2\Oc3cc(O)cc(O)c3C2=O)cc2ccccc21	Active	Active	9 µM	–	–
CCCCn1cc(/C=C2\Oc3cc(O)cc(O)c3C2=O)c2cc(Br)ccc21	Active	Active	15.4 µM	–	–
CCn1cc(/C=C2\Oc3cc(O)cc(O)c3C2=O)c2cc(Br)ccc21	Active	Active	17.8 µM	–	–
